Data: ChEMBL document CHEMBL4257575, “Discovery of Novel Flavonoid Dimers To Reverse Multidrug Resistance Protein 1 (MRP1, ABCC1) Mediated Drug Resistance in Cancers Using a High Throughput Platform with "Click Chemistry"” (J Med Chem, 2018)

Test system: MRP1
Assay: in vitro
Details: mouse, L929 cells (IC50) versus 2008/MRP1 cells (EC50)

Question: Which selectivity ratio does the source give for `O=c1cc(-c2ccccc2)oc2cc(OCCN(Cc3ccccc3)Cc3cn(CCOCCOc4ccc(-c5cc(=O)c6cc(F)ccc6o5)cc4)nn3)ccc12` here?
Answer: Its selectivity ratio is over 645.

Question: For `Cc1ccc2oc(-c3ccc(OCCOCCOCCn4cc(CCCOc5ccc(-c6cc(=O)c7ccc(F)cc7o6)cc5)nn4)cc3)cc(=O)c2c1`, which selectivity ratio is on record?
Answer: The selectivity ratio was over 826.

Question: With `O=c1cc(-c2ccc(OCCOCCn3cc(CCCCOc4ccc5c(=O)cc(-c6ccccc6)oc5c4)nn3)cc2)oc2ccccc12` as the molecule, how does the selectivity ratio read?
Answer: The selectivity ratio was over 1150.

Question: For `O=c1cc(-c2ccc(OCCOCCOCCn3cc(CCCOc4ccc(-c5cc(=O)c6ccc(F)cc6o5)cc4)nn3)cc2)oc2ccccc12`, which selectivity ratio is on record?
Answer: Its selectivity ratio is over 481.

Question: For `O=c1cc(-c2ccc(OCCCc3cn(CCOCCOCCOc4ccc(-c5cc(=O)c6cc(F)ccc6o5)cc4)nn3)cc2)oc2cc(F)ccc12`, which selectivity ratio is on record?
Answer: Its selectivity ratio is over 971.

Question: For `Cc1ccc2oc(-c3ccc(OCCCCc4cn(CCOCCOc5ccc(-c6cc(=O)c7ccccc7o6)cc5)nn4)cc3)cc(=O)c2c1`, which selectivity ratio is on record?
Answer: The selectivity ratio was over 553.

Question: For `O=c1cc(-c2ccccc2)oc2cc(OCCN(Cc3ccccc3)Cc3cn(CCOCCOCCOc4ccc(-c5cc(=O)c6cc(F)ccc6o5)cc4)nn3)ccc12`, which selectivity ratio is on record?
Answer: Its selectivity ratio is over 641.

Question: For `O=c1cc(-c2ccc(OCCOCCn3cc(COCCOc4ccc5c(=O)cc(-c6ccccc6)oc5c4)nn3)cc2)oc2ccccc12`, which selectivity ratio is on record?
Answer: Its selectivity ratio is over 190.

Test system: not listed separately
Assay: Cytotoxicity against human 2008/MRP1 cells assessed as cell survival at 2 uM after 5 days by MTS assay relative to control
Type: cell-based
Details: read-out: Survival

Question: For `CCc1ccc(O)c(C(=O)/C=C/c2ccc(OCCCCc3cn(CCOCCOc4ccc(-c5cc(=O)c6ccccc6o5)cc4)nn3)cc2)c1`, which viability at 120 h, 2 µM is on record?
Answer: The viability at 120 h, 2 µM was 95%.

Question: Which viability at 120 h, 2 µM does the source give for `O=c1cc(-c2ccccc2)oc2cc(OCCN(Cc3ccccc3)Cc3cn(CCOCCOc4ccc(-c5cc(=O)c6cc(F)ccc6o5)cc4)nn3)ccc12` here?
Answer: The viability at 120 h, 2 µM was 87%.

Question: Which viability at 120 h, 2 µM does the source give for `Cc1ccc2oc(-c3ccc(OCCOCCOCCn4cc(CCCOc5ccc(-c6cc(=O)c7ccc(F)cc7o6)cc5)nn4)cc3)cc(=O)c2c1` here?
Answer: Its viability at 120 h, 2 µM is 95%.

Question: For `O=c1cc(-c2ccc(OCCOCCn3cc(CCCCOc4ccc5c(=O)cc(-c6ccccc6)oc5c4)nn3)cc2)oc2ccccc12`, which viability at 120 h, 2 µM is on record?
Answer: Its viability at 120 h, 2 µM is 95%.

Question: With `O=c1cc(-c2ccc(OCCOCCOCCn3cc(CCCOc4ccc(-c5cc(=O)c6ccc(F)cc6o5)cc4)nn3)cc2)oc2ccccc12` as the molecule, how does the viability at 120 h, 2 µM read?
Answer: Its viability at 120 h, 2 µM is 93%.

Question: With `O=c1cc(-c2ccc(OCCCc3cn(CCOCCOCCOc4ccc(-c5cc(=O)c6cc(F)ccc6o5)cc4)nn3)cc2)oc2cc(F)ccc12` as the molecule, how does the viability at 120 h, 2 µM read?
Answer: The viability at 120 h, 2 µM was 95%.

Question: With `Cc1ccc2oc(-c3ccc(OCCCCc4cn(CCOCCOc5ccc(-c6cc(=O)c7ccccc7o6)cc5)nn4)cc3)cc(=O)c2c1` as the molecule, how does the viability at 120 h, 2 µM read?
Answer: Its viability at 120 h, 2 µM is 85%.

Question: With `O=c1cc(-c2ccccc2)oc2cc(OCCN(Cc3ccccc3)Cc3cn(CCOCCOCCOc4ccc(-c5cc(=O)c6cc(F)ccc6o5)cc4)nn3)ccc12` as the molecule, how does the viability at 120 h, 2 µM read?
Answer: The viability at 120 h, 2 µM was 72%.

Question: Which viability at 120 h, 2 µM does the source give for `O=c1cc(-c2ccc(OCCOCCn3cc(COCCOc4ccc5c(=O)cc(-c6ccccc6)oc5c4)nn3)cc2)oc2ccccc12` here?
Answer: Its viability at 120 h, 2 µM is 97%.

Target: T1, Multidrug resistance-associated protein 1 (Homo sapiens, UniProt P33527)
Assay: Inhibition of MRP1 in human 2008/MRP1 cells assessed as potentiation of doxorubicin-induced cytotoxicity by measuring cell survival at 1 uM after 5 days by MTS assay relative to control
Type: cell-based
Details: 120 h
How it was run: (§1)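 2008/MRP1 cells (retroviral human MRP1 transfectant; RPMI 1640, 10% FBS) at 4,000 per well, with 100 nM doxorubicin plus crude, unpurified click products in DMSO: 2 µM in the primary screen, 1 µM in the secondary. Incubated 5 days at 37 °C. MTS/PMS added for 2 h at 37 °C, absorbance read at 490 nm. % survival is relative to wells without DOX or product. Run in triplicate, at least three experiments.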

T1 sequence (P33527 whole entry): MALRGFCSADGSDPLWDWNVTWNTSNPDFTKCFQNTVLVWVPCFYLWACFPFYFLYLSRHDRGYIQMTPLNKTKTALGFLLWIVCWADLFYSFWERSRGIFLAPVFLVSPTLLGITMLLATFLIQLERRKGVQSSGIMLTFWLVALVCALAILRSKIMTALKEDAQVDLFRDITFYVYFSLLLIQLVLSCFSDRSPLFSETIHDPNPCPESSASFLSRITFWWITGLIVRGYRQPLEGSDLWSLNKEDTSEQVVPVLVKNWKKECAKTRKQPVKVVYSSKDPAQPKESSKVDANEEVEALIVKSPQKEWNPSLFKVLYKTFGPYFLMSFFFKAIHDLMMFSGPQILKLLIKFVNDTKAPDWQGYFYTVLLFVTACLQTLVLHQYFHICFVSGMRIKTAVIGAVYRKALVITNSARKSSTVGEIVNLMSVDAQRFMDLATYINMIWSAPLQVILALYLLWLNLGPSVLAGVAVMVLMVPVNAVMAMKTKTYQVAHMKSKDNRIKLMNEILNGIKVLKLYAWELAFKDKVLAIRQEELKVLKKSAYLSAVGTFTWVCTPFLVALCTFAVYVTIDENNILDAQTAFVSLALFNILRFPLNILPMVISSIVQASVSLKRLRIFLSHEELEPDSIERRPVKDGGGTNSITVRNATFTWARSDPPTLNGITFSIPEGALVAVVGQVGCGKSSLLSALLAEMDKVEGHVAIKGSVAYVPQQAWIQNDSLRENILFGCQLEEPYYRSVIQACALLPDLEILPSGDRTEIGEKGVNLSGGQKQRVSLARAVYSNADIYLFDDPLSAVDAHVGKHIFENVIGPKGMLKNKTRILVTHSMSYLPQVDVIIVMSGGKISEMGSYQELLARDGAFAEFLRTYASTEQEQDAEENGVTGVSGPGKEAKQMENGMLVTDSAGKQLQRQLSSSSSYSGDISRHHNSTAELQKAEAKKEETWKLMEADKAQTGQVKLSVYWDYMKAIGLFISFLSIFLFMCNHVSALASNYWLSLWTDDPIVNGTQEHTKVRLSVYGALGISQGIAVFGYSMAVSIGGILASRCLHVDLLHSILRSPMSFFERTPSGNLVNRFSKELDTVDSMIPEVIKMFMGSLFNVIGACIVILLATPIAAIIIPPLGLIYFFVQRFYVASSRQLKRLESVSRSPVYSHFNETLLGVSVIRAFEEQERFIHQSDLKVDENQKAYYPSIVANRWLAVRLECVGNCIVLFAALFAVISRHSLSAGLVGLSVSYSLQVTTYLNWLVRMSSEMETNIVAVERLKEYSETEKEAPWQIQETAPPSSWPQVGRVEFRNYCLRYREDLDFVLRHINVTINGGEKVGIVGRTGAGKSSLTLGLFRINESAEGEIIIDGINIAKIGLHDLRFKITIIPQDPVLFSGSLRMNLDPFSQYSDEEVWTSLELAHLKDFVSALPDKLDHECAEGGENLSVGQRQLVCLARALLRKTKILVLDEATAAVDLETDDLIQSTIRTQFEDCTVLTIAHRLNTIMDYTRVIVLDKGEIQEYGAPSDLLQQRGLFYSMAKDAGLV

Question: For `CCc1ccc(O)c(C(=O)/C=C/c2ccc(OCCCCc3cn(CCOCCOc4ccc(-c5cc(=O)c6ccccc6o5)cc4)nn3)cc2)c1`, which Survival is on record?
Answer: Its Survival is 66%.

Question: Which Survival does the source give for `O=c1cc(-c2ccccc2)oc2cc(OCCN(Cc3ccccc3)Cc3cn(CCOCCOc4ccc(-c5cc(=O)c6cc(F)ccc6o5)cc4)nn3)ccc12` here?
Answer: Its Survival is 46%.

Question: For `Cc1ccc2oc(-c3ccc(OCCOCCOCCn4cc(CCCOc5ccc(-c6cc(=O)c7ccc(F)cc7o6)cc5)nn4)cc3)cc(=O)c2c1`, which Survival is on record?
Answer: Its Survival is 50%.

Question: With `O=c1cc(-c2ccc(OCCOCCn3cc(CCCCOc4ccc5c(=O)cc(-c6ccccc6)oc5c4)nn3)cc2)oc2ccccc12` as the molecule, how does the Survival read?
Answer: Its Survival is 42%.

Question: For `O=c1cc(-c2ccc(OCCOCCOCCn3cc(CCCOc4ccc(-c5cc(=O)c6ccc(F)cc6o5)cc4)nn3)cc2)oc2ccccc12`, which Survival is on record?
Answer: Its Survival is 51%.

Question: For `O=c1cc(-c2ccc(OCCCc3cn(CCOCCOCCOc4ccc(-c5cc(=O)c6cc(F)ccc6o5)cc4)nn3)cc2)oc2cc(F)ccc12`, which Survival is on record?
Answer: Its Survival is 48%.

Question: Which Survival does the source give for `Cc1ccc2oc(-c3ccc(OCCCCc4cn(CCOCCOc5ccc(-c6cc(=O)c7ccccc7o6)cc5)nn4)cc3)cc(=O)c2c1` here?
Answer: The Survival was 25%.

Question: With `O=c1cc(-c2ccccc2)oc2cc(OCCN(Cc3ccccc3)Cc3cn(CCOCCOCCOc4ccc(-c5cc(=O)c6cc(F)ccc6o5)cc4)nn3)ccc12` as the molecule, how does the Survival read?
Answer: The Survival was 50%.

Question: Which Survival does the source give for `O=c1cc(-c2ccc(OCCOCCn3cc(COCCOc4ccc5c(=O)cc(-c6ccccc6)oc5c4)nn3)cc2)oc2ccccc12` here?
Answer: Its Survival is 46%.

Species on record: Homo sapiens
Assay: Inhibition of P-gp in human LCC6MDR cells assessed as potentiation of paclitaxel-induced cytotoxicity by measuring fold reduction in paclitaxel IC50 at 1 uM after 5 days by MTS assay relative to paclitaxel alone
Type: cell-based
Details: not given

Question: For `O=c1cc(-c2ccccc2)oc2cc(OCCN(Cc3ccccc3)Cc3cn(CCOCCOc4ccc(-c5cc(=O)c6cc(F)ccc6o5)cc4)nn3)ccc12`, which Ratio IC50 is on record?
Answer: Its Ratio IC50 is 26.5.

Question: Which Ratio IC50 does the source give for `Cc1ccc2oc(-c3ccc(OCCOCCOCCn4cc(CCCOc5ccc(-c6cc(=O)c7ccc(F)cc7o6)cc5)nn4)cc3)cc(=O)c2c1` here?
Answer: The Ratio IC50 was 36.9.

Question: With `O=c1cc(-c2ccc(OCCOCCn3cc(CCCCOc4ccc5c(=O)cc(-c6ccccc6)oc5c4)nn3)cc2)oc2ccccc12` as the molecule, how does the Ratio IC50 read?
Answer: Its Ratio IC50 is 19.8.

Question: With `O=c1cc(-c2ccc(OCCOCCOCCn3cc(CCCOc4ccc(-c5cc(=O)c6ccc(F)cc6o5)cc4)nn3)cc2)oc2ccccc12` as the molecule, how does the Ratio IC50 read?
Answer: Its Ratio IC50 is 4.

Question: Which Ratio IC50 does the source give for `O=c1cc(-c2ccc(OCCCc3cn(CCOCCOCCOc4ccc(-c5cc(=O)c6cc(F)ccc6o5)cc4)nn3)cc2)oc2cc(F)ccc12` here?
Answer: The Ratio IC50 was 22.7.

Question: With `Cc1ccc2oc(-c3ccc(OCCCCc4cn(CCOCCOc5ccc(-c6cc(=O)c7ccccc7o6)cc5)nn4)cc3)cc(=O)c2c1` as the molecule, how does the Ratio IC50 read?
Answer: Its Ratio IC50 is 69.

Question: Which Ratio IC50 does the source give for `O=c1cc(-c2ccccc2)oc2cc(OCCN(Cc3ccccc3)Cc3cn(CCOCCOCCOc4ccc(-c5cc(=O)c6cc(F)ccc6o5)cc4)nn3)ccc12` here?
Answer: The Ratio IC50 was 16.9.

Question: Which Ratio IC50 does the source give for `O=c1cc(-c2ccc(OCCOCCn3cc(COCCOc4ccc5c(=O)cc(-c6ccccc6)oc5c4)nn3)cc2)oc2ccccc12` here?
Answer: The Ratio IC50 was 3.3.

Test system: L929
Assay: Cytotoxicity against mouse L929 cells assessed as reduction in cell survival after 5 days by MTS assay
Type: cell-based
Details: L929, 120 h

Question: With `O=c1cc(-c2ccccc2)oc2cc(OCCN(Cc3ccccc3)Cc3cn(CCOCCOc4ccc(-c5cc(=O)c6cc(F)ccc6o5)cc4)nn3)ccc12` as the molecule, how does the IC50 read?
Answer: The IC50 was over 100 µM.

Question: Which IC50 does the source give for `Cc1ccc2oc(-c3ccc(OCCOCCOCCn4cc(CCCOc5ccc(-c6cc(=O)c7ccc(F)cc7o6)cc5)nn4)cc3)cc(=O)c2c1` here?
Answer: The IC50 was over 100 µM.

Question: For `O=c1cc(-c2ccc(OCCOCCn3cc(CCCCOc4ccc5c(=O)cc(-c6ccccc6)oc5c4)nn3)cc2)oc2ccccc12`, which IC50 is on record?
Answer: The IC50 was over 100 µM.

Question: Which IC50 does the source give for `O=c1cc(-c2ccc(OCCOCCOCCn3cc(CCCOc4ccc(-c5cc(=O)c6ccc(F)cc6o5)cc4)nn3)cc2)oc2ccccc12` here?
Answer: Its IC50 is over 100 µM.

Question: Which IC50 does the source give for `O=c1cc(-c2ccc(OCCCc3cn(CCOCCOCCOc4ccc(-c5cc(=O)c6cc(F)ccc6o5)cc4)nn3)cc2)oc2cc(F)ccc12` here?
Answer: Its IC50 is over 100 µM.

Question: For `Cc1ccc2oc(-c3ccc(OCCCCc4cn(CCOCCOc5ccc(-c6cc(=O)c7ccccc7o6)cc5)nn4)cc3)cc(=O)c2c1`, which IC50 is on record?
Answer: The IC50 was over 57 µM.

Question: Which IC50 does the source give for `O=c1cc(-c2ccccc2)oc2cc(OCCN(Cc3ccccc3)Cc3cn(CCOCCOCCOc4ccc(-c5cc(=O)c6cc(F)ccc6o5)cc4)nn3)ccc12` here?
Answer: The IC50 was over 100 µM.

Question: Which IC50 does the source give for `O=c1cc(-c2ccc(OCCOCCn3cc(COCCOc4ccc5c(=O)cc(-c6ccccc6)oc5c4)nn3)cc2)oc2ccccc12` here?
Answer: Its IC50 is over 50 µM.

Target: T1, Multidrug resistance-associated protein 1
Assay: Inhibition of MRP1 in human 2008/MRP1 cells assessed as potentiation of doxorubicin-induced cytotoxicity by measuring cell survival at 2 uM after 5 days by MTS assay relative to control
Type: cell-based
Details: 120 h
How it was run: as §1

Question: For `CCc1ccc(O)c(C(=O)/C=C/c2ccc(OCCCCc3cn(CCOCCOc4ccc(-c5cc(=O)c6ccccc6o5)cc4)nn3)cc2)c1`, which Survival is on record?
Answer: The Survival was 40%.

Question: With `O=c1cc(-c2ccccc2)oc2cc(OCCN(Cc3ccccc3)Cc3cn(CCOCCOc4ccc(-c5cc(=O)c6cc(F)ccc6o5)cc4)nn3)ccc12` as the molecule, how does the Survival read?
Answer: Its Survival is 36%.

Question: For `Cc1ccc2oc(-c3ccc(OCCOCCOCCn4cc(CCCOc5ccc(-c6cc(=O)c7ccc(F)cc7o6)cc5)nn4)cc3)cc(=O)c2c1`, which Survival is on record?
Answer: Its Survival is 45%.

Question: For `O=c1cc(-c2ccc(OCCOCCn3cc(CCCCOc4ccc5c(=O)cc(-c6ccccc6)oc5c4)nn3)cc2)oc2ccccc12`, which Survival is on record?
Answer: Its Survival is 30%.

Question: With `O=c1cc(-c2ccc(OCCOCCOCCn3cc(CCCOc4ccc(-c5cc(=O)c6ccc(F)cc6o5)cc4)nn3)cc2)oc2ccccc12` as the molecule, how does the Survival read?
Answer: The Survival was 44%.

Question: With `O=c1cc(-c2ccc(OCCCc3cn(CCOCCOCCOc4ccc(-c5cc(=O)c6cc(F)ccc6o5)cc4)nn3)cc2)oc2cc(F)ccc12` as the molecule, how does the Survival read?
Answer: Its Survival is 42%.

Question: For `Cc1ccc2oc(-c3ccc(OCCCCc4cn(CCOCCOc5ccc(-c6cc(=O)c7ccccc7o6)cc5)nn4)cc3)cc(=O)c2c1`, which Survival is on record?
Answer: Its Survival is 20%.

Question: Which Survival does the source give for `O=c1cc(-c2ccccc2)oc2cc(OCCN(Cc3ccccc3)Cc3cn(CCOCCOCCOc4ccc(-c5cc(=O)c6cc(F)ccc6o5)cc4)nn3)ccc12` here?
Answer: Its Survival is 44%.

Question: Which Survival does the source give for `O=c1cc(-c2ccc(OCCOCCn3cc(COCCOc4ccc5c(=O)cc(-c6ccccc6)oc5c4)nn3)cc2)oc2ccccc12` here?
Answer: The Survival was 31%.
